Active and inactive are the calls of the source. No cut-off for these calls is given here.
Key:
Mus musculus [1] = test: Antihyperglycemic activity in db/db mouse assessed as reduction in cholesterol level at 10 mg/kg, po qd for 15 days; assay type: functional; design: scale not given: the % may be the effect or the level left
Procedure, shortened: (§1)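 db/db mice given 3, 10 or 30 mg/kg orally once a day for 15 consecutive days, alongside vehicle controls. Serum triglyceride, total cholesterol, HDL-C and insulin measured, along with fasting blood glucose. Expressed as mean % change in 5 animals per group versus control.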

Mus musculus [2] = test: Antihyperglycemic activity in db/db mouse assessed as reduction in blood glucose level at 10 mg/kg, po qd and measured on day 4 by oral glucose tolerance test; assay type: functional, organism-based
Procedure, shortened: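 Type 2 diabetic db/db mice dosed orally once a day for 15 days at 3, 10 or 30 mg/kg, with pioglitazone at 10 mg/kg as standard. Blood glucose measured daily and profile compared with vehicle-treated animals. Mean % change in 5 animals per group.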

Mus musculus [3] = test: Antihyperglycemic activity in db/db mouse assessed as improvement on glucose tolerance by measuring blood glucose AUC level at 10 mg/kg, po qd for 10 days by oral glucose tolerance test; assay type: functional
Procedure, shortened: (§2)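 db/db mice dosed orally once daily for 15 consecutive days at 3, 10 or 30 mg/kg, with vehicle controls and pioglitazone at 10 mg/kg. Oral glucose tolerance tests on day 10 and day 15. Overall improvement in glucose tolerance calculated against vehicle control. Mean % change in 5 animals per group.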

Mus musculus [4] = test: Antihyperglycemic activity in db/db mouse assessed as increase in HDL-C level at 10 mg/kg, po qd for 15 days; assay type: functional; procedure, shortened: as §1
Mus musculus [5] = test: Antihyperglycemic activity in db/db mouse assessed as reduction in triglyceride level at 10 mg/kg, po qd for 15 days; assay type: functional; design: scale not given: the % may be the effect or the level left; procedure, shortened: as §1
Mus musculus [6] = test: Antihyperglycemic activity in db/db mouse assessed as reduction in insulin level at 10 mg/kg, po qd for 15 days; assay type: functional; design: scale not given: the % may be the effect or the level left; procedure, shortened: as §1
Mus musculus [7] = test: Antihyperglycemic activity in db/db mouse assessed as improvement on glucose tolerance by measuring blood glucose AUC level at 10 mg/kg, po qd for 15 days by oral glucose tolerance test; assay type: functional; procedure, shortened: as §2
Mus musculus [8] = test: Antihyperglycemic activity in db/db mouse assessed as reduction in fasting blood glucose level at 10 mg/kg, po qd for 15 days; assay type: functional; design: scale not given: the % may be the effect or the level left; procedure, shortened: as §1
L6 = test: Stimulation of [3H]2-deoxyglucose uptake in rat L6 cells at 10 uM incubated for 16 hrs by scintillation counting method; assay type: functional, cell-based
Procedure, shortened: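 L6 myotubes incubated with the compound […]; insulin at 100 nM for 20 min served as the positive control. Uptake of ³H-2-deoxyglucose measured and expressed as fold stimulation relative to the control condition.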

Row | SMILES | Activity (Mus musculus [1]) [%] | Activity (Mus musculus [2]) | Activity (Mus musculus [3]) [%] | Activity (Mus musculus [4]) [%] | Activity (Mus musculus [5]) [%] | Activity (Mus musculus [6]) [%] | Activity (Mus musculus [7]) [%] | Activity (Mus musculus [8]) [%] | Activity (L6)
1 | CCc1ccc(CCOc2ccc(CC3SC(=O)NC3=O)cc2)nc1 (stereo not given) [PIOGLITAZONE] | 15.1 | Active | 34.8 | 23.9 | 9.58 | 58.1 | 45.4 | 59.1 | 
2 | COC(=O)c1c(SC)cc(-c2ccc(F)cc2)c2c1-c1cn(-c3ccccc3)nc1CC2 |  |  |  |  |  |  |  |  | inactive
3 | COC(=O)c1c(SC)cc(-c2ccc(Cl)cc2)c2c1-c1cn(-c3ccccc3)nc1CC2 |  |  |  |  |  |  |  |  | inactive

Reference: ChEMBL document CHEMBL4138048, “Synthesis of substituted 2H-benzo[e]indazole-9-carboxylate as a potent antihyperglycemic agent that may act through IRS-1, Akt and GSK-3β pathways” (Medchemcomm, 2017)
